Measured values reported in ChEMBL document CHEMBL3872271, “Identification and validation of small molecule modulators of the NusB-NusE interaction” (Bioorg Med Chem Lett, 2017).

Legend:
Bacillus subtilis [1] = assay: Inhibition of Bacillus subtilis full length NusB/GST-tagged NusE interaction at 25 uM preincubated with NusE for 15 mins followed by incubation with NusB for 1 hr by ELISA
Method in brief: (§1)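 Wells coated overnight at 4 °C with purified full-length B. subtilis NusB (250 nM in PBS), then blocked with 1% BSA/PBS for 2 h at RT. Inhibitor preincubated with GST-NusE (200 nM) for 15 min at 37 °C, then added to wells for 1 h at RT. Bound NusE detected with rabbit anti-GST (1:2000), goat anti-rabbit HRP (1:2000) and TMB (6 min, 37 °C), read at OD 600 nm.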

[2] = Inhibition of Bacillus subtilis full length NusB/GST-tagged NusE preincubated with NusE for 15 mins followed by incubation with NusB for 1 hr by ELISA; method in brief: as §1
Escherichia coli = assay: Growth inhibition of Escherichia coli DH5alpha at 200 uM measured every 10 mins for 16 hrs; type: functional; conditions: DH5[alpha], read-out: GI
Method in brief: (§2)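 Cells grown at 37 °C in LB with shaking to OD 0.6–0.7 AU, then added to LB containing compound (50 mM DMSO stocks, serially diluted to 200 μM). Plates incubated at 37 °C, 200 rpm. OD600 was read every 10 min for 16 h with LB as blank. Triplicates, with growth compared to cells given equal DMSO.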

Bacillus subtilis [3] = assay: Growth inhibition of Bacillus subtilis at 200 uM measured every 10 mins for 16 hrs; type: functional; conditions: read-out: GI; method in brief: as §2

Row | Compound | inhibition (Bacillus subtilis [1]) [%] | IC50 [2] [µM] | inhibition of growth at 200 µM (Escherichia coli) [%] | inhibition of growth at 200 µM (Bacillus subtilis [3]) [%]
1 | CCNC(=O)Nc1ccc(OCCCCOc2ccc(NC(=O)NCC)cc2)cc1 | 52 | 19.8 | 17 | –
2 | COc1ccc(/C=C/C(=O)c2ccc(OC)c(OC)c2)c(OC)c1 | 48 | – | – | –
3 | COc1ccc(-c2cc(-c3ccc(OC)c(OC)c3)nc(NS(=O)(=O)c3ccc(N)cc3)n2)c(OC)c1 | 3 | – | – | –
4 | COc1cc(/C=N/NC(=O)CCc2ccc(O)cc2)cc(OC)c1OC | 5 | – | 10 | 44
5 | COc1ccc(-c2cc(-c3ccc(OC)c(OC)c3)nc(NS(=O)(=O)c3ccc(NC(C)=O)cc3)n2)c(OC)c1 | 88 | 6.1 | 21 | 9
6 | O=[N+]([O-])c1ccc(OCC(O)CNCCNc2nccc(C(F)(F)F)n2)cc1 (racemic) | – | – | 11 | 19
7 | H-YDHRLLDQS-NH2 | – | 71 | – | –
8 | Oc1ccccc1CNc1ccc(OCCCCOc2ccc(NCc3ccccc3O)cc2)cc1 | 45 | 210 | – | –
